The source of these data is ChEMBL document CHEMBL1125784, “Geiparvarin analogues. 2. Synthesis and cytostatic activity of 5-(4-arylbutadienyl)-3(2H)-furanones and of N-substituted 3-(4-oxo-2-furanyl)-2-buten-2-yl carbamates” (J Med Chem, 1991).

What all share (assay type): functional, cell-based
Assay [1] deals with MT4. Description: Inhibitory activity against proliferation of human T-lymphocyte MT-4 tumor cell line. The method, boiled down:
(§1)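 MT-4 cells in growth medium, plated at 6.25×10^4 cells/well with serial compound concentrations. Incubation was 72 h at 37 °C, humidified and CO2-controlled, then cells were counted electronically (Coulter). IC50 is the concentration lowering viable cell number by 50%.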

The test system of assay [2] is FM3A. Description: Inhibitory activity against proliferation of murine mammary carcinoma FM3A tumor cell line. Conditions: Mus musculus. Summed up:
(§2)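 Molt/4F or FM3A cells were suspended in growth medium and plated at 5×10^4 cells/well with varying compound concentrations. They proliferated 72 h at 37 °C in a humidified, CO2-controlled atmosphere before Coulter-counter enumeration. IC50 is the concentration giving a 50% drop in viable cell count.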

Assay [3] deals with L1210. Description: Inhibitory activity against proliferation of murine leukemia L1210 tumor cell line. Conditions: Mus musculus. The method, boiled down: (§3)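 L1210 cells in growth medium, seeded at 5×10^4 cells/well with a range of test compound concentrations, grown 48 h at 37 °C in humidified CO2-controlled air. Cells were counted in a Coulter counter. IC50 is the concentration reducing viable cell number by 50%.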

Assay [4] has as its system MOLT-4F. Description: Inhibitory activity against proliferation of human T-lymphoblast Molt/4F tumor cell line. The method, boiled down:
as §2

Assay [5] relates to FM3A. The experiment in a line: Inhibitory activity against proliferation of murine (FM3A) tumor cell. The conditions noted are these: Mus musculus. Summed up:
as §2

The test system of assay [6] is MOLT-4F. The experiment in a line: Inhibitory activity against proliferation of human(Molt/4F) tumor cell. The method, boiled down:
as §2

The test system of assay [7] is L1210. The experiment in a line: Inhibitory activity against proliferation of murine (L1210) tumor cell. The conditions noted are these: Mus musculus. Summed up:
as §3

The subject of assay [8] is MT4. The experiment in a line: Inhibitory activity against proliferation of human(MT-4) tumor cell. Summed up:
as §1

Each structure is given as a SMILES string. Converted amounts (≈) assume the structure as drawn. A value given as a limit tells only on which side of the number the result lay.

Take `C/C(=C\COC(=O)NC(C)(C)C)C1=CC(=O)C(C)(C)O1`: the concentration for half-maximal inhibition (IC50) with MT4 [1] stood at 2.1 mg/L (≈ 7.46 µM); in the assay on FM3A [2], 7.1 mg/L (≈ 25.2 µM); in the assay on L1210 [3] it was 4.1 mg/L (≈ 14.6 µM); in the assay on MOLT-4F [4] it was 6.1 mg/L (≈ 21.7 µM).

Turning to `COc1cc2ccc(=O)oc2cc1OC/C=C(\C)C1=CC(=O)C(C)(C)O1`, the half-inhibitory concentration (IC50) with FM3A [5] turned out to be 3.9 mg/L (≈ 10.9 µM); with MOLT-4F [6], 2.9 mg/L (≈ 8.14 µM); in the assay with L1210 [7], 2 mg/L (≈ 5.61 µM); in the assay on MT4 [8], 0.6 mg/L (≈ 1.68 µM).

Regarding `C/C(=C\COC(=O)NC(C)C)C1=CC(=O)C(C)(C)O1`, the IC50 turned out to be 2.3 mg/L (≈ 8.6 µM) in the assay with MT4 [1], 7.2 mg/L (≈ 26.9 µM) in the assay with FM3A [2], 4.9 mg/L (≈ 18.3 µM) in the assay with L1210 [3] and 6.6 mg/L (≈ 24.7 µM) in the assay on MOLT-4F [4].

Turning to `COc1ccc(/C=C/C=C(\C)C2=CC(=O)C(C)(C)O2)cc1`, the IC50 in the assay on MT4 [1] was 5.7 mg/L (≈ 20 µM); with FM3A [2], 25 mg/L (≈ 87.9 µM); with L1210 [3], 18 mg/L (≈ 63.3 µM); with MOLT-4F [4] it was 10 mg/L (≈ 35.2 µM).

Turning to `C/C(=C\C=C\c1ccccc1)C1=CC(=O)C(C)(C)O1`, the IC50 in the assay on MT4 [1] came to 6.5 mg/L (≈ 25.6 µM); in the assay on FM3A [2] it was 15 mg/L (≈ 59 µM); in the assay on L1210 [3], 14 mg/L (≈ 55 µM); in the assay with MOLT-4F [4] it was 14 mg/L (≈ 55 µM).

As to `C/C(=C\COC(=O)NC1CCCCC1)C1=CC(=O)C(C)(C)O1`, the 50% inhibitory concentration (IC50) in the assay with MT4 [1] is 2.4 mg/L (≈ 7.81 µM); in the assay on FM3A [2] it was 13 mg/L (≈ 42.3 µM); with L1210 [3], 3.7 mg/L (≈ 12 µM); in the assay on MOLT-4F [4] it was 3.4 mg/L (≈ 11.1 µM).

As for `C/C(=C\COC(=O)NCCCl)C1=CC(=O)C(C)(C)O1`, the half-inhibitory concentration (IC50) worked out at 20.8 mg/L (≈ 72.3 µM) in the assay on FM3A [5], 10.7 mg/L (≈ 37.2 µM) in the assay with MOLT-4F [6], 5.1 mg/L (≈ 17.7 µM) with L1210 [7] and 6.4 mg/L (≈ 22.2 µM) in the assay with MT4 [8].

In the case of `C/C(=C\C=C\c1ccc2ccc(=O)oc2c1)C1=CC(=O)C(C)(C)O1`, the IC50 in the assay on FM3A [5] was greater than 100 mg/L; with MOLT-4F [6], 13 mg/L (≈ 40.3 µM); in the assay on L1210 [7] it was 63 mg/L (≈ 195 µM); in the assay with MT4 [8], 2.9 mg/L (≈ 9 µM).

On to `C/C(=C\COC(=O)NCc1ccccc1)C1=CC(=O)C(C)(C)O1`, for which the IC50 with MT4 [1] came out at 2 mg/L (≈ 6.34 µM); with FM3A [2], 8.1 mg/L (≈ 25.7 µM); with L1210 [3] it was 4.7 mg/L (≈ 14.9 µM); with MOLT-4F [4], 6 mg/L (≈ 19 µM).

With `C/C(=C\COC(=O)Nc1ccccc1)C1=CC(=O)C(C)(C)O1`, the concentration for half-maximal inhibition (IC50) in the assay with MT4 [1] was 103 mg/L (≈ 342 µM); in the assay on FM3A [2] it was greater than 200 mg/L; in the assay with L1210 [3], greater than 200 mg/L; in the assay with MOLT-4F [4], greater than 200 mg/L.

As to `C=CCNC(=O)OC/C=C(\C)C1=CC(=O)C(C)(C)O1`, the IC50 in the assay with MT4 [1] amounted to 2.8 mg/L (≈ 10.6 µM); with FM3A [2] it was 7.6 mg/L (≈ 28.6 µM); in the assay with L1210 [3], 6.2 mg/L (≈ 23.4 µM); in the assay with MOLT-4F [4], 7.7 mg/L (≈ 29 µM).

On to `C/C(=C\C=C/C1CCCCC1)C1=CC(=O)C(C)(C)O1`, for which the IC50 was 8.4 mg/L (≈ 32.3 µM) with MT4 [1], 10.8 mg/L (≈ 41.5 µM) in the assay with FM3A [2], 23 mg/L (≈ 88.3 µM) in the assay with L1210 [3] and 7.1 mg/L (≈ 27.3 µM) with MOLT-4F [4].

As to `CCCCNC(=O)OC/C=C(\C)C1=CC(=O)C(C)(C)O1`, the IC50 was determined as 1.2 mg/L (≈ 4.27 µM) in the assay on MT4 [1], 7.7 mg/L (≈ 27.4 µM) with FM3A [2], 2.6 mg/L (≈ 9.24 µM) in the assay on L1210 [3] and 5.3 mg/L (≈ 18.8 µM) in the assay on MOLT-4F [4].

Turning to `CCCCCCCCNC(=O)OC/C=C(\C)C1=CC(=O)C(C)(C)O1`, the IC50 in the assay on FM3A [5] was determined as 7.1 mg/L (≈ 21 µM); in the assay on MOLT-4F [6] it was 1.7 mg/L (≈ 5.04 µM); in the assay with L1210 [7], 2 mg/L (≈ 5.93 µM); in the assay with MT4 [8], 1.3 mg/L (≈ 3.85 µM).
